Values after ≈ are worked out from the molar mass of the structure shown.
How the values were obtained:
Staphylococcus aureus [1] = assay: Antimicrobial activity against hospital-acquired vancomycin-intermediate Staphylococcus aureus NRS126 infected in human THP-1 cells assessed as bacterial count per mg of cell protein at high extracellular compound concentration after 24 hrs at pH 7.4; format: functional
In short: (§1)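 THP-1 macrophages infected as described previously, with a postphagocytosis inoculum of 1.5 × 10⁶ to 3.0 × 10⁶ CFU/mg cell protein. Cells were exposed 24 h to increasing extracellular antibiotic concentrations. Response is the change in log10 CFU/mg protein from the inoculum (n = 3), fitted to a Hill function. E0 and Emax were extrapolated to infinitely low and high concentrations. EC50 and static concentration (graphical interpolation) are expressed as multiples of the broth MIC at pH 5.5 or 7.4.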

Staphylococcus aureus [2] = assay: Antimicrobial activity against hospital-acquired methicillin-resistant Staphylococcus aureus ATCC 33591 infected in human THP-1 cells assessed as bacterial count per mg of cell protein at low extracellular compound concentration after 24 hrs; format: functional; in short: as §1
Staphylococcus aureus [3] = assay: Antimicrobial activity against hospital-acquired methicillin-resistant Staphylococcus aureus […] infected in human THP-1 cells assessed as change in bacterial count after 24 hrs at pH 7.4; format: functional, organism-based; conditions: THP-1, 24 h; in short: as §1
Staphylococcus aureus [4] = assay: Antimicrobial activity against methicillin-resistant Staphylococcus aureus ATCC 33591 infected in human keratinocytes assessed as bacterial count per mg of cell protein at low extracellular compound concentration after 24 hrs; format: functional
In short: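 Primary human skin keratinocytes were grown in defined keratinocyte serum-free medium, infected with a postphagocytosis inoculum of 1.5 × 10⁶ to 3.0 × 10⁶ CFU/mg cell protein, then exposed 24 h to increasing extracellular antibiotic concentrations. Change in log10 CFU/mg protein from the inoculum was fitted to a Hill equation with slope 1. E0 and Emax were extrapolated to infinitely low and high concentrations, in total drug mg/liter.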

Staphylococcus aureus [5] = assay: Antimicrobial activity against Panton-valentine leucocidin-positive community-acquired methicillin-resistant Staphylococcus aureus N4042228 infected in human THP-1 cells assessed as bacterial count per mg of cell protein at low extracellular compound concentration after 24 hrs; format: functional
In short: (§2)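 THP-1 human macrophages infected with S. aureus (postphagocytosis inoculum 1.5 × 10^6 to 3.0 × 10^6 CFU/mg cell protein), then incubated 24 h with increasing extracellular antibiotic concentrations. Change in log10 CFU/mg cell protein from the postphagocytosis inoculum, n = 3. Hill function fitted on log-transformed data. Low-concentration value (E0) and high-concentration value (Emax) are extrapolated. Where a pH is given, concentrations are expressed as multiples of the broth MIC at that pH.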

Staphylococcus aureus [6] = assay: Bacteriostatic activity against methicillin-susceptible Staphylococcus aureus […] infected in human THP-1 cells assessed as change in bacterial count after 24 hrs at pH 5.5; format: functional
In short: (§3)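 Human THP-1 macrophage-like cells were infected with S. aureus to a postphagocytosis inoculum of 1.5 × 10^6 to 3.0 × 10^6 CFU/mg cell protein. Cells were then exposed 24 h to increasing extracellular antibiotic concentrations. Response was the log10 CFU change per mg protein from the postphagocytosis inoculum, n = 3. A Hill function was fitted on log-transformed axes. E0 and Emax were extrapolated to infinitely low and high concentrations. Cs was read by graphical interpolation. Concentrations were expressed as multiples of the broth MIC at pH 5.5 or pH 7.4.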

Staphylococcus aureus [7] = assay: Antimicrobial activity against methicillin-susceptible Staphylococcus aureus […] infected in human THP-1 cells assessed as bacterial count per mg of cell protein at high extracellular compound concentration after 24 hrs at pH 7.4; format: functional; in short: as §3
Staphylococcus aureus [8] = assay: Antimicrobial activity against hospital-acquired vancomycin-intermediate Staphylococcus aureus NRS126 infected in human THP-1 cells assessed as bacterial count per mg of cell protein at low extracellular compound concentration after 24 hrs at pH 7.4; format: functional; in short: as §1
Staphylococcus aureus [9] = assay: Antimicrobial activity against hospital-acquired methicillin-resistant Staphylococcus aureus ATCC 33591 infected in human THP-1 cells assessed as bacterial count per mg of cell protein at high extracellular compound concentration after 24 hrs; format: functional; in short: as §2
Staphylococcus aureus [10] = assay: Antimicrobial activity against Panton-valentine leucocidin-positive community-acquired methicillin-resistant Staphylococcus aureus N4042228 infected in human THP-1 cells assessed as change in bacterial count after 24 hrs; format: functional, organism-based; conditions: N4042228, THP-1, 24 h; in short: as §2
Staphylococcus aureus [11] = assay: Antimicrobial activity against hospital-acquired methicillin-resistant Staphylococcus aureus ATCC 33592 infected in human THP-1 cells assessed as change in bacterial count after 24 hrs at pH 7.4; format: functional, organism-based; conditions: ATCC 33592, THP-1, 24 h; in short: as §1
Staphylococcus aureus [12] = assay: Bacteriostatic activity against methicillin-susceptible Staphylococcus aureus NRS52 infected in human THP-1 cells assessed as change in bacterial count after 24 hrs at pH 7.4; format: functional; in short: as §3
Staphylococcus aureus [13] = assay: Antimicrobial activity against hospital-acquired methicillin-resistant Staphylococcus aureus ATCC 33591 infected in human THP-1 cells assessed as change in bacterial count after 24 hrs; format: functional, organism-based; conditions: ATCC 33591, THP-1, 24 h; in short: as §1
Staphylococcus aureus [14] = assay: Antimicrobial activity against Panton-valentine leucocidin-positive community-acquired methicillin-resistant Staphylococcus aureus STA 44 infected in human THP-1 cells assessed as change in bacterial count after 24 hrs at pH 5.5; format: functional, organism-based; conditions: STA 44, THP-1, 24 h; in short: as §2
Staphylococcus aureus [15] = assay: Antimicrobial activity against methicillin-susceptible Staphylococcus aureus NRS52 infected in human THP-1 cells assessed as change in bacterial count after 24 hrs at pH 5.5; format: functional, organism-based; conditions: NRS52, THP-1, 24 h; in short: as §1
Staphylococcus aureus [16] = assay: Bacteriostatic activity against Panton-valentine leucocidin-positive community-acquired methicillin-resistant Staphylococcus aureus NRS192 infected in human THP-1 cells assessed as change in bacterial count after 24 hrs at pH 5.5; format: functional; in short: as §1
Staphylococcus aureus [17] = assay: Antimicrobial activity against Panton-valentine leucocidin-positive community-acquired methicillin-resistant Staphylococcus aureus isolate MEH2225605 infected in human THP-1 cells assessed as change in bacterial count after 24 hrs; format: functional, organism-based; conditions: isolate MEH2225605, THP-1, 24 h; in short: as §2
Staphylococcus aureus [18] = assay: Bacteriostatic activity against methicillin-susceptible Staphylococcus aureus ATCC 25923 infected in human keratinocytes assessed as change in bacterial count after 24 hrs; format: functional
In short: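 Primary human skin keratinocytes were grown in defined keratinocyte serum-free medium and infected with S. aureus to 1.5 × 10^6 to 3.0 × 10^6 CFU/mg cell protein. Cells were exposed 24 h to increasing extracellular concentrations. Response was the log10 CFU change from the postphagocytosis inoculum, fitted by a Hill equation with slope 1. Cs is the concentration giving CFU equal to the original inoculum, found by graphical interpolation.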

Staphylococcus aureus [19] = assay: Antimicrobial activity against Panton-valentine leucocidin-positive community-acquired methicillin-resistant Staphylococcus aureus isolate MEH2225605 infected in human THP-1 cells assessed as bacterial count per mg of cell protein at low extracellular compound concentration after 24 hrs; format: functional; in short: as §2
Staphylococcus aureus [20] = assay: Antimicrobial activity against Panton-valentine leucocidin-positive community-acquired methicillin-resistant Staphylococcus aureus STA 228 infected in human THP-1 cells assessed as bacterial count per mg of cell protein at low extracellular compound concentration after 24 hrs; format: functional; in short: as §2
Staphylococcus aureus [21] = assay: Antimicrobial activity against Panton-valentine leucocidin-positive community-acquired methicillin-resistant Staphylococcus aureus N4090440 infected in human THP-1 cells assessed as change in bacterial count after 24 hrs at pH 7.4; format: functional, organism-based; conditions: N4090440, THP-1, 24 h; in short: as §2

Nc1nc(/C(=N/O)C(=O)N[C@@H]2C(=O)N3C(C(=O)O)=C(/C=C4\CCN([C@@H]5CCNC5)C4=O)CS[C@H]23)ns1 [CEFTOBIPROLE]
log10cfu (Staphylococcus aureus [1]): -0.99
log10cfu (Staphylococcus aureus [2]): 2.47
EC50 (Staphylococcus aureus [3]): 0.28 ×MIC
log10cfu (Staphylococcus aureus [4]): 2.04
log10cfu (Staphylococcus aureus [5]): 3.45
Activity (Staphylococcus aureus [6]): 1.19 × MIC
log10cfu (Staphylococcus aureus [7]): -1.04
log10cfu (Staphylococcus aureus [8]): 2.6
log10cfu (Staphylococcus aureus [9]): -0.78
EC50 (Staphylococcus aureus [10]): 0.07 µg/mL (≈ 0.131 µM)
EC50 (Staphylococcus aureus [11]): 0.28 ×MIC
Activity (Staphylococcus aureus [12]): 0.6 ×MIC
EC50 (Staphylococcus aureus [13]): 0.27 µg/mL (≈ 0.505 µM)
EC50 (Staphylococcus aureus [14]): 0.54 × MIC
EC50 (Staphylococcus aureus [15]): 0.41 × MIC
Activity (Staphylococcus aureus [16]): 1.45 × MIC
EC50 (Staphylococcus aureus [17]): 0.82 µg/mL (≈ 1.53 µM)
Activity (Staphylococcus aureus [18]): 0.91 mg/L
log10cfu (Staphylococcus aureus [19]): 2.47
log10cfu (Staphylococcus aureus [20]): 2.87
EC50 (Staphylococcus aureus [21]): 0.33 ×MIC

Source: ChEMBL document CHEMBL1649438, “Activities of ceftobiprole and other cephalosporins against extracellular and intracellular (THP-1 macrophages and keratinocytes) forms of methicillin-susceptible and methicillin-resistant Staphylococcus aureus” (Antimicrob Agents Chemother, 2009)
